# SENP7 block: inhibitors of human SENP7 protease; Q9BQF6; recombinant SENP7, Z-RLRGG-aminoluciferin luminescence, 40 min; inhibition, % at 5 µM; 330,000 tested, 1.5% active;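 active = inhibition above about 50% at the single test dose, limit read from the data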
# Target sequence (Q9BQF6 706-1050 limits assumed): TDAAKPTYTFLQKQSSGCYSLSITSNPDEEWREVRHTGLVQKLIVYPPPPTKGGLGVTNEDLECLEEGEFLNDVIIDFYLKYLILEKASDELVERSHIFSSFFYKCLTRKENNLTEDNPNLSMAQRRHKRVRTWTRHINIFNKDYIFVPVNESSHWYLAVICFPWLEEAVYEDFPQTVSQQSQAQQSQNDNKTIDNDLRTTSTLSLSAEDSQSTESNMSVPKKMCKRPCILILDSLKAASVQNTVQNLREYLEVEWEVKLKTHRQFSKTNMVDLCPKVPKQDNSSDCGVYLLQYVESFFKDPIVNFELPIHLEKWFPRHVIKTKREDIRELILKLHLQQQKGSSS
# SENP1 FRET inh: SENP1 (human) catalytic domain inhibition | Q9P0U3 | recombinant SENP1 catalytic domain, CyPet-SUMO1-YPet FRET cleavage | inhibition, % at 10 µM | 360,000 tested, 0.21% active | AID 624204;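 active = inhibition at least 30% at 10 µM, raw YFP signal under a set limit, fluorescence ratio 0.5 to 1.5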
#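 system = hSENP1 catalytic domain, recombinant | reagent = SFCypet-SUMO1-SFYpet substrate at 25 nM | doses = one dose per compound, 10 µM, 0.5% DMSO | incubation = enzyme reaction for 50 min at room temperature, dark | measured by = FRET, CFP and YFP emission | controls = no-enzyme low, enzyme-DMSO high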
# Platelet DG rel: platelet dense granule release activity; human platelet-rich plasma, SFLLRN dense granule ATP release, luminescence; inhibition, %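 (compounds screened at 7.5 µM in platelet-rich plasma)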; 300,000 tested, 0.22% active; AID 1663;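 active = mean replicate score, as percent of positive control, at or above 50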
# SENP6 inh: inhibitors of human SENP6 protease; 330,000 tested, 1.8% active; Q9GZR1; Recombinant SENP6 catalytic domain, aminoluciferin luminescence; inhibition, % at 10 µM;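 active = inhibition above about 50% at the single tested dose, limit read from the data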
# SENP8 block-1: inhibitors of human SENP8 protease. Q96LD8. purified SENP8, Z-RLRGG-aminoluciferin cleavage, luminescence. inhibition, % at 10 µM. 330,000 tested, 1.2% active. AID 2540; in the data active = inhibition above about 50%
# Target sequence (Q96LD8 whole entry, looked up): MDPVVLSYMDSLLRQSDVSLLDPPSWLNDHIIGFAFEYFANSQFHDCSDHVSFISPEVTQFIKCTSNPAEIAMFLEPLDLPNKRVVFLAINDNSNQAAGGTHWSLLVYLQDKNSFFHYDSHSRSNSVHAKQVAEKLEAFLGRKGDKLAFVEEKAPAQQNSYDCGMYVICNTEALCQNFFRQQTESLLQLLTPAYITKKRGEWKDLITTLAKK
# SENP8 block-2: blocks human SENP8 cleavage of Nedd8 substrate. Q96LD8. inhibition, % at 20 µM. 360,000 tested, 0.64% active. recombinant SENP8, Nedd8 substrate fluorescence; in the data active = inhibition mostly above about 40%, no sharp cut-off; inactive = mostly below about 27%
# Hits are given with their value; n = inactive; x = not tested or not shown; ! = not confirmed by another sample. Rows were chosen to be rich in hits. Some 2.6% of all compounds tested hit in one or more screens of this group.
SMILES,SENP7 block,SENP1 FRET inh,Platelet DG rel,SENP6 inh,SENP8 block-1,SENP8 block-2
CCOC(=O)C1(C)CCCN(C(=O)c2ccc(-c3ccccc3)cc2)C1 (stereo not drawn),x,n,x,x,x,n
COc1ccc(C(=O)N=c2sccn2C)cc1,n,n,n,n,n,n
O=C(Nc1cnc2ccccc2c1)c1ccco1,70,n,x,70,n,n
Cc1ccccc1NC(=O)COC(=O)CCc1ccccc1,n,n,n,n,n,n
COc1cc(/C=C2\SC(N)=NC2=O)ccc1O,n,40,n,n,n,n
Cc1ccc(C)c(N2CCN(S(=O)(=O)c3ccc4c(c3)OCCO4)CC2)c1,n,n,57.0,n,n,n
CCN(CC)c1ccc2nc3ccc(N)cc3[n+](-c3ccccc3)c2c1,n,n,x,n,n,39.3
N#C/C(=N\Nc1ccc(Cl)cc1)C(=O)c1ccccc1,n,n,n,n,n,45.5
CC(=O)N(C(C)=O)n1c(/C=C/c2ccc([N+](=O)[O-])cc2)nc2ccccc2c1=O,n,n,n,n,n,n
CCC[C@H]1CN(Cc2ccccc2)C(=O)[C@@H]1CC(=O)NC,x,n,x,x,x,n
Cc1[nH]n(-c2nc(-c3ccc(Cl)cc3)cs2)c(=O)c1N=Nc1ccc(O)cc1,n,n,n,n,n,41
COC(=O)c1c(SCc2cccc3ccccc23)nc(=O)[nH]c1C,n,n,n,n,n,n
CCOC(=O)C1Nc2ccc(Br)cc2C2C=CCC12 (stereo not drawn),n,n,n,n,n,59
CCCCCNc1nc(-c2ccccc2)cs1,n,x,n,64,n,x
COC(=O)c1cc(C(=O)c2ccc(C(C)(C)C)cc2)c[nH]1,n,n,n,n,n,n
O=C(Nc1ccc2oc(-c3ccccc3F)nc2c1)c1ncn[nH]1,81.3,n,n,81.6,51.0,n
O=C(CN1C(=O)/C(=C/c2ccco2)SC1=S)NC1CCS(=O)(=O)C1 (stereo not drawn),n,n,n,n,n,41
Cc1ccccc1Cn1cc(NC(=O)c2cc(C3CC3)on2)cn1,n,n,n,n,n,n
COCCCn1c(O)c(/C=C2\N=C(C#N)C(=Nc3ccc(C)cc3)O2)sc1=S,n,54,n,n,n,n
CN(C)c1cccc(C(=O)Nc2nnc(Cc3ccccc3)s2)c1,n,n,n,n,n,n
CC(=O)Nc1ccc(Sc2ccccc2C(=O)O)cn1,n,n,n,n,n,n
Cc1ccc(Oc2nc3ccccn3c(=O)c2/C=C(\C#N)C(=O)NC2CCS(=O)(=O)C2)c(C)c1 (stereo not drawn),n,n,51,n,n,n
O=C(Nc1ccc(F)cc1)C(c1cc2ccccc2o1)N1CCN(C(=O)c2ccco2)CC1 (stereo not drawn),x,n,x,x,x,n
c1coc(-c2nnc(-c3ccc4c(c3)OCO4)o2)c1,n,x,n,n,n,x
COc1ccc(C(=O)COC(=O)c2nn(C)cc2Cl)cc1,n,n,n,n,n,n
SMILES,SENP7 block,SENP1 FRET inh,Platelet DG rel,SENP6 inh,SENP8 block-1,SENP8 block-2
CCc1ccccc1NC(=O)Nc1ccc2c(c1)OCO2,82,n,n,n,n,n
COc1cccc(-c2nc3ccccc3c(=O)o2)c1,n,n,n,n,n,n
Cc1cc(NC(=O)c2cc(-c3ccc(OC(C)C)cc3)nc3ccccc23)no1,n,n,n,n,n,n
COc1cccc(C(=O)Nc2ccccc2F)c1,n,n,n,n,n,n
O=C(N/N=C/c1ccccc1OCC(=O)N1CCCC1)C(=O)Nc1ccccc1F,61,n,n,70,n,n
N#CC(c1nc2ccccc2nc1N1CCCC1)S(=O)(=O)c1ccccc1 (stereo not drawn),n,n,n,74,72,n
O=C1c2ccccc2C(O)N1CCN1CCOCC1 (stereo not drawn),n,n,53,n,n,n
Cc1c(C(=O)Nc2nccs2)oc2ccc(F)cc12,n,n,x,n,n,n
CCOC(=O)c1sc(N=NC2=C(O)CCCC2=O)c(C(=O)OCC)c1C,n,n,n,n,n,53
COCCNc1nc(-c2cc(C(=O)Nc3ccccc3)on2)cc(C(C)C)n1,n,x,n,n,n,x
COCCCNC(=O)c1cc2c(s1)CS(=O)(=O)C2,n,n,n,n,n,n
CC(C)Sc1ccc(C(=O)Nc2ccc(F)cc2F)cn1,68.3,n,n,70.4,55.6,n
CCN(CC)c1ccc(/C=C(\C#N)C(=O)c2ccc(Br)cc2)cc1,x,n,n,x,x,50
CCS(=O)(=O)Nc1ccc(-c2nnc(SCC(=O)OC)o2)cc1,n,n,50.1,n,n,n
CN1CCN(/N=C/c2ccc(-c3ccc([N+](=O)[O-])cc3Cl)o2)CC1,n,79,n,n,n,n
COc1ccc(C2NC(=O)c3n[nH]c(C)c32)c(OC)c1 (stereo not drawn),n,n,62,n,n,n
COc1ccc(CNC(=O)C[C@@H]2C=C[C@@H](NS(=O)(=O)c3cccc(OC)c3)[C@@H](CO)O2)cc1,x,n,x,x,x,n
CCCC(=O)Nc1ccc(-c2csc(-c3cccnc3)n2)cc1,n,n,n,n,n,n
COc1cc(/C=C2\N=C3CCCCCN3C2=O)ccc1O,n,37,n,n,n,n
O=[N+]([O-])c1cc(C=Nc2cccc3c(O)cccc23)ccc1Cl,n,x,n,84.3,59.6,x
O=C(NC(=O)c1ccccc1O)c1ccc2c(c1)CCO2,n,n,n,65.0,51.0,n
c1cncc(-c2csc(-c3cccnc3)n2)c1,n,n,n,n,n,n
O=C(NC(=S)NC1CCS(=O)(=O)C1)c1ccccc1 (stereo not drawn),n,n,n,n,n,n
CN(C)c1ccc(Cc2ccc(N(C)C)cc2)cc1,x,n,x,x,x,30
Cc1cccc(NC2=C/C(=N/S(=O)(=O)c3cccs3)c3ccccc3C2=O)c1,x,n,x,x,x,103
SMILES,SENP7 block,SENP1 FRET inh,Platelet DG rel,SENP6 inh,SENP8 block-1,SENP8 block-2
Clc1cccc(-c2nnc(-c3ccno3)o2)c1,n,n,n,n,n,n
C[C@@H]1CCCCO[C@H](CN(C)Cc2ccc(C(=O)O)cc2)[C@@H](C)CN([C@H](C)CO)C(=O)c2cc(NC(=O)CCC(F)(F)F)ccc2O1,x,n,x,x,x,n
Cc1cc(Cl)ccc1NC(=O)CCC(=O)N/N=C/c1cc([N+](=O)[O-])ccc1O,n,n,n,n,n,n
Cc1ccc(S(=O)(=O)Cc2cc(F)c([N+](=O)[O-])cc2[N+](=O)[O-])cc1,n,n,n,n,n,n
O=C1c2cccc3cc([N+](=O)[O-])cc(c23)C(=O)N1CCN1CCCC1,n,70,n,n,n,n
O=C(Nc1ccc2c(c1)OCO2)c1n[nH]c(=O)c2ccccc12,62,n,n,67,n,n
Cc1ccc(-c2csc(C(C#N)=C3CCCC3)n2)cc1,n,n,n,n,n,n
Cc1nc2ccc(-c3nc4ccccc4[nH]3)cc2[nH]1,n,n,n,56.7,n,n

# Screening results from PubChem BioAssay.
